Legend:
Motilin receptor [1] = target: T1, Motilin receptor (Homo sapiens, UniProt O43193); experiment: Agonist activity at human recombinant motilin receptor expressed in HEK293 cells by FLIPR assay; format: functional, cell-based
In short: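 HEK293 cells stably expressing human motilin receptor, seeded on poly-lysine plates 24 h before assay. Loaded with Fluo-4-AM (final) and 1 mM probenecid (final) in HEPES-buffered saline with 0.1% BSA for 1 h at 25 °C, washed, rested 20 min at 25 °C. Fluorescence change followed for 2 min after compound addition. Peak change over baseline was fitted with a 4-parameter logistic to give pEC50. Mean of at least three independent experiments (n = 2 for some).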

Cytochrome P450 3A4 [2] = target: T2, Cytochrome P450 3A4 (Homo sapiens, UniProt P08684); experiment: Inhibition of CYP3A4 using diethoxyfluorescein substrate; format: ADME
Cytochrome P450 3A4 [3] = target: T2, Cytochrome P450 3A4; experiment: Inhibition of CYP3A4 using phenyl-piperazinyl-methyl-benzyl-resofurin substrate; format: ADME
Liver microsomes [4] = experiment: Intrinsic clearance in human liver microsome; format: ADME
Liver microsomes [5] = experiment: Intrinsic clearance in rat liver microsome; format: ADME
Cytochrome P450 1A2 = target: T3, Cytochrome P450 1A2 (Homo sapiens, UniProt P05177); experiment: Inhibition of CYP1A2; format: ADME
T3 sequence (P05177 whole entry): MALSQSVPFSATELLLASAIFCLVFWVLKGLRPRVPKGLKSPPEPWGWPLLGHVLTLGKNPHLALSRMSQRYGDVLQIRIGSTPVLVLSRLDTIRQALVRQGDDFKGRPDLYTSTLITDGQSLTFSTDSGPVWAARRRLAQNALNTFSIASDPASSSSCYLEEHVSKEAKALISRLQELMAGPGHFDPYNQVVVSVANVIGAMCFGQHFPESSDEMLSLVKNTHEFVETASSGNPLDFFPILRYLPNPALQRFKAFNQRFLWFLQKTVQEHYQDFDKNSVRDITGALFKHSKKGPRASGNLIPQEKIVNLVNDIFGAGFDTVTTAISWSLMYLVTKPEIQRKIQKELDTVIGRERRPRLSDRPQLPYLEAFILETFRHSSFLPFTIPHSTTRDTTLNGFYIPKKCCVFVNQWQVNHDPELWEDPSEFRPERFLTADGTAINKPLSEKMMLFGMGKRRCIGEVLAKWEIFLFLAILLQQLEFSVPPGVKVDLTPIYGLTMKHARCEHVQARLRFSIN

Cytochrome P450 2C9 = Cytochrome P450 2C9 (Homo sapiens, UniProt P11712); experiment: Inhibition of CYP2C9; format: ADME
Cytochrome P450 2C19 = Cytochrome P450 2C19 (Homo sapiens, UniProt P33261); experiment: Inhibition of CYP2C19; format: ADME
Cytochrome P450 2D6 = Cytochrome P450 2D6 (Homo sapiens, UniProt P10635); experiment: Inhibition of CYP2D6; format: ADME
[6] = target: Voltage-gated inwardly rectifying potassium channel KCNH2 (Homo sapiens, UniProt Q12809); experiment: Inhibition of human ERG binding
[7] = target: Growth hormone secretagogue receptor type 1 (Homo sapiens, UniProt Q92847); experiment: Inhibition of human Ghrelin receptor
[8] = Distribution coefficient, log D at pH 7.4; format: physicochemical; details: octanol/water
[9] = Clearance in rat; format: ADME, organism-based; details: in vivo
[10] = Oral bioavailability in rat; format: ADME, organism-based; details: in vivo
[11] = Clearance in dog; format: ADME, organism-based, Canis lupus familiaris; details: in vivo
[12] = Oral bioavailability in dog; format: ADME, organism-based, Canis lupus familiaris; details: in vivo
Stomach [13] = experiment: Potentiation of electrical field stimulation-induced contraction in New Zealand white rabbit gastric antrum at 10 uM; format: functional; details: Oryctolagus cuniculus
Stomach [14] = experiment: Potentiation of electrical field stimulation-induced contraction in New Zealand white rabbit gastric antrum at 3 uM; format: functional; details: Oryctolagus cuniculus
Stomach [15] = experiment: Potentiation of electrical field stimulation-induced contraction in New Zealand white rabbit gastric antrum at 1 uM; format: functional; details: Oryctolagus cuniculus
Stomach [16] = experiment: Potentiation of electrical field stimulation-induced contraction in New Zealand white rabbit gastric antrum at 0.3 uM; format: functional; details: Oryctolagus cuniculus
[17] = Aqueous solubility of the compound; format: physicochemical
Motilin receptor [18] = target: T1, Motilin receptor; experiment: Agonist activity at human recombinant motilin receptor expressed in CHO cells by FLIPR assay; format: functional, cell-based
Stomach [19] = experiment: Potentiation of electrical field stimulation-induced contraction in New Zealand white rabbit gastric antrum at 1.5 uM; format: functional; details: Oryctolagus cuniculus

T2 sequence (P08684 whole entry): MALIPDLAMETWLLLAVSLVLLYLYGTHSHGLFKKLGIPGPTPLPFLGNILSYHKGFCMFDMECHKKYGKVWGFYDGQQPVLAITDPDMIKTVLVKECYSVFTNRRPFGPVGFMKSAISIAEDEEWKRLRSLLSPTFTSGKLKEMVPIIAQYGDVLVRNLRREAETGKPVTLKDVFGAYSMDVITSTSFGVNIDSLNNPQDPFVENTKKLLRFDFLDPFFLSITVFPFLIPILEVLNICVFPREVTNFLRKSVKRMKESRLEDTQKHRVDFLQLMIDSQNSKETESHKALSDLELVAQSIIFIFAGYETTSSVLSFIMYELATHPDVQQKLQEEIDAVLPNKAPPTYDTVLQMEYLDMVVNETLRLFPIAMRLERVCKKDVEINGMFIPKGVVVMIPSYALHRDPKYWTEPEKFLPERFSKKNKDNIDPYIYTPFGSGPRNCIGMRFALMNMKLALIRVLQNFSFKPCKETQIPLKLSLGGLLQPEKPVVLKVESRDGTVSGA
T1 sequence (O43193 whole entry): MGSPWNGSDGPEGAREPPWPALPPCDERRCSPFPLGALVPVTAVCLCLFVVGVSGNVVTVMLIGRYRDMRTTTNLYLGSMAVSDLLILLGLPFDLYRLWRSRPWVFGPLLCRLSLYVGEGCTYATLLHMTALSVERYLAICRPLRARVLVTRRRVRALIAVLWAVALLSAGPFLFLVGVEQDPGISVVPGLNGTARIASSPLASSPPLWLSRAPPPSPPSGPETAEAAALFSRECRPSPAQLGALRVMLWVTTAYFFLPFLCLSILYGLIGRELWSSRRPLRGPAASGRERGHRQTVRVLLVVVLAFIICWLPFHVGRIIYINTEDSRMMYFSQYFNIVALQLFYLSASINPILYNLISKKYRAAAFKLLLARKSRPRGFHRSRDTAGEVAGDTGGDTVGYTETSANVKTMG
Cytochrome P450 2C19, sequence (P33261 whole entry): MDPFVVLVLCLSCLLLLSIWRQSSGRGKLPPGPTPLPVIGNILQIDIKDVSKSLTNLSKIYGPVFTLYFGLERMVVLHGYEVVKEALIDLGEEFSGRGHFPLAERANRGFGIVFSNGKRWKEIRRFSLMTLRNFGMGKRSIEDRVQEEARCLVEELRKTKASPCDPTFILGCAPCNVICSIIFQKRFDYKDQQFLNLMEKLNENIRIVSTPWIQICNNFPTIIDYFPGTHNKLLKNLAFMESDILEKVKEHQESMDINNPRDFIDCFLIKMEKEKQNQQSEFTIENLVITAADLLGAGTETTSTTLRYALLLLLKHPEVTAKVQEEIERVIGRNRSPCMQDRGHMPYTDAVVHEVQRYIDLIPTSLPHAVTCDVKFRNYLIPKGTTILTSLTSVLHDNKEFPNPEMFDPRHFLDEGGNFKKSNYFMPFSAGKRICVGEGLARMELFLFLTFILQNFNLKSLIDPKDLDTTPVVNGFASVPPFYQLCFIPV
Growth hormone secretagogue receptor type 1, sequence (Q92847 whole entry): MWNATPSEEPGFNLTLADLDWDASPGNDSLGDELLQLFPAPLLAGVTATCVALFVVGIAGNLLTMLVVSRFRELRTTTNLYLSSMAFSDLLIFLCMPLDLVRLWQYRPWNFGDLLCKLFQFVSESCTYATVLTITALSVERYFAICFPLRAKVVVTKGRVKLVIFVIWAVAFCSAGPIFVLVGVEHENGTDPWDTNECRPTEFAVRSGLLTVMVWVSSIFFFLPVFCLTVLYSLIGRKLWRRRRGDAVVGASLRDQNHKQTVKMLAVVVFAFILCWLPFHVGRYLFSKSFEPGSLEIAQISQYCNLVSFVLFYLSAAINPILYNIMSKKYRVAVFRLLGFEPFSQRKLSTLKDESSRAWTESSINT
Cytochrome P450 2D6, sequence (P10635 whole entry): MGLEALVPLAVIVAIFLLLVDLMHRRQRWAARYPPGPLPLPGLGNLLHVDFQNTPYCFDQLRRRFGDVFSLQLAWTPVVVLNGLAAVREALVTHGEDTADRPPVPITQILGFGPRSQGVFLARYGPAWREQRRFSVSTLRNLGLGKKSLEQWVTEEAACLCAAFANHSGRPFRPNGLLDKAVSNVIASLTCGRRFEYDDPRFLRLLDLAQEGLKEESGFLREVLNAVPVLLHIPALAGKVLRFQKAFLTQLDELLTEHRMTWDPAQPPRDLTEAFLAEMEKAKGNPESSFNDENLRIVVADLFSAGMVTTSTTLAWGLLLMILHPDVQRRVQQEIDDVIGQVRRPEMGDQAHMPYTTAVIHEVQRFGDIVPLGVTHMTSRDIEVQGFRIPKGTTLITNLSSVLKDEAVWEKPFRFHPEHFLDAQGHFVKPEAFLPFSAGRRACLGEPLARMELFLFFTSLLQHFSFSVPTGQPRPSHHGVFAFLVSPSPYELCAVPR
Cytochrome P450 2C9, sequence (P11712 whole entry): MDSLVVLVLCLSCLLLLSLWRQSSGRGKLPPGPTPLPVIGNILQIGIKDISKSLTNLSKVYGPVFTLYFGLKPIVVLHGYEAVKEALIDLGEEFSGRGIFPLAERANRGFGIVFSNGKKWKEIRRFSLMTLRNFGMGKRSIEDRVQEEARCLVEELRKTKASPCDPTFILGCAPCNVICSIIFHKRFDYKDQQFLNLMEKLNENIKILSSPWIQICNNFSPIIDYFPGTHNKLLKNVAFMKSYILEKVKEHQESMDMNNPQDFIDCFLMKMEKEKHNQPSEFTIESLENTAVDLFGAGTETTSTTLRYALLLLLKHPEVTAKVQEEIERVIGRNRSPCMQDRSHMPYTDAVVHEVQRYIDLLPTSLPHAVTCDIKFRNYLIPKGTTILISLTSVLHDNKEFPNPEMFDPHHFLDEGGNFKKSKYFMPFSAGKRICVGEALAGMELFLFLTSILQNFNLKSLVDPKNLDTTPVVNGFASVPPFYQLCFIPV
Voltage-gated inwardly rectifying potassium channel KCNH2, sequence (Q12809 whole entry): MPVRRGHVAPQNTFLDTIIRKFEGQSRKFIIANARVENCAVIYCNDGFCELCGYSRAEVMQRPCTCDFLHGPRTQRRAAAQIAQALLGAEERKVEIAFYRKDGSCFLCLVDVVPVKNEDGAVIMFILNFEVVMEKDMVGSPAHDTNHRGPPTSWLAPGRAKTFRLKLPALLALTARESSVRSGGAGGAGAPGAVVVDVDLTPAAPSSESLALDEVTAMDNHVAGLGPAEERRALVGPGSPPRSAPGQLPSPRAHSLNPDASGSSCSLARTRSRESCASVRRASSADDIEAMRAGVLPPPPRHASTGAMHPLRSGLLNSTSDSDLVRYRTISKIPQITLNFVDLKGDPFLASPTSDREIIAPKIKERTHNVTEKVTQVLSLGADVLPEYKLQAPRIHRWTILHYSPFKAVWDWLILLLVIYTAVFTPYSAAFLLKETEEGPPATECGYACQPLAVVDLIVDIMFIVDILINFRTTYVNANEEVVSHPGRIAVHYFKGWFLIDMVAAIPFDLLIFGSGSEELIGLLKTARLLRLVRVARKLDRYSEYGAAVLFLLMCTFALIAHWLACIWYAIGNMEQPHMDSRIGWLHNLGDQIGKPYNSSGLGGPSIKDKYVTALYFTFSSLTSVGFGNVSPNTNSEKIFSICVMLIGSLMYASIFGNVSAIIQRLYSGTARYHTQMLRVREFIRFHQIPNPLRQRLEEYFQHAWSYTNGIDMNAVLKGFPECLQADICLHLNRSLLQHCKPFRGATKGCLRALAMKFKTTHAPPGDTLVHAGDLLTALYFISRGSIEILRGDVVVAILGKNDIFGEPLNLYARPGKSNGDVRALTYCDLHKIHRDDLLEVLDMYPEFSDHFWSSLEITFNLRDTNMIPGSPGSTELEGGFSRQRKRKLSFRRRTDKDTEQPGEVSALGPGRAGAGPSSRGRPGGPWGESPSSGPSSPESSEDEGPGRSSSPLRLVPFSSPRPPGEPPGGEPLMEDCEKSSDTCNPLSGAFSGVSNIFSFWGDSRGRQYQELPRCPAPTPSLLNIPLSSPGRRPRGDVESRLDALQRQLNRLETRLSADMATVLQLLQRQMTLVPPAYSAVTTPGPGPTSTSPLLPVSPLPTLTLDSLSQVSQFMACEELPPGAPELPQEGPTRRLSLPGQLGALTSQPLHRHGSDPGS

Row | SMILES | EC50 (Motilin receptor [1]) [nM] | IC50 (Cytochrome P450 3A4 [2]) [µM] | IC50 (Cytochrome P450 3A4 [3]) [µM] | CL (Liver microsomes [4]) [mL/min/g] | CL (Liver microsomes [5]) [mL/min/g] | also measured
1 | COc1ccc(NC2CCN(C(=O)c3ncccc3-c3ccc(CN4C[C@@H](C)N[C@@H](C)C4)cc3)CC2)cc1 | 1000 | – | – | – | – | –
2 | C[C@@H]1CN(Cc2ccc(-c3ccccc3CN(C)C(=O)Cc3ccc(F)cc3)cc2)C[C@H](C)N1 | 50.1 | – | – | – | – | –
3 | C[C@@H]1CN(Cc2ccc(-c3ccccc3C(=O)N3CCC(Cc4ccc(F)cc4)CC3)cc2)C[C@H](C)N1 | 10 | 0.6 | 0.5 | 29 | 7 | –
4 | C[C@@H]1CN(Cc2ccc(-c3cccnc3C(=O)N3CCC(Cc4ccc(F)cc4)CC3)cc2)C[C@H](C)N1 | 10 | 13 | 5.6 | 16 | 16 | –
5 | C[C@@H]1CN(Cc2ccc(-c3ccccc3CN(C)C(=O)COc3ccccc3)cc2)C[C@H](C)N1 | 79.4 | 7 | 24 | 4.9 | 9.5 | –
6 | Cc1ccc(S(=O)(=O)NCC(=O)N(C)Cc2ccccc2-c2ccc(CN3C[C@@H](C)N[C@@H](C)C3)cc2)cc1 | 20 | – | – | – | – | –
7 | C[C@@H]1CN(Cc2ccc(-c3cccnc3C(=O)N3CCC(Nc4ccc(F)cc4)CC3)cc2)C[C@H](C)N1 | 20 | > 100 | > 100 | 2.6 | 2.8 | IC50 (Cytochrome P450 1A2): > 100 µM; IC50 (Cytochrome P450 2C9): > 100 µM; IC50 (Cytochrome P450 2C19): > 100 µM; IC50 (Cytochrome P450 2D6): 15 µM; IC50 [6]: > 31.6 µM; EC50 [7]: 100 nM; logD [8]: 0.72; clearance [9]: 53 mL/min/kg; bioavailability [10]: 13%; clearance [11]: 19 mL/min/kg; bioavailability [12]: 58%; Emax at 10 µM (Stomach [13]): 486%; Emax at 3 µM (Stomach [14]): 343%; Emax at 1 µM (Stomach [15]): 299%; Emax at 0.3 µM (Stomach [16]): 168%
8 | C[C@@H]1CN(Cc2ccc(-c3cccnc3C(=O)N3CCC(Nc4cccc(F)c4)CC3)cc2)C[C@H](C)N1 | 6.31 | – | – | 4.4 | 6.5 | –
9 | C[C@@H]1CN(Cc2ccc(-c3ccccc3C(=O)N3CCC(Nc4ccc(F)cc4)CC3)nc2)C[C@H](C)N1 | > 10000 | – | – | – | – | –
10 | C[C@@H]1CN(Cc2ccc(-c3ccccc3C(=O)N3CCC(NC(=O)c4ccc(F)cc4)CC3)cc2)C[C@H](C)N1 | > 10000 | – | – | – | – | –
11 | COCCCN(Cc1ccccc1-c1ccc(CN2CCNCC2)cc1)C(=O)COc1ccccc1 | 398 | – | – | – | – | –
12 | C[C@@H]1CN(Cc2ccc(-c3cccnc3C(=O)N3CCC(Nc4ccccc4F)CC3)cc2)C[C@H](C)N1 | 50.1 | – | – | – | – | –
13 | Cc1cc(CC(=O)N(C)Cc2ccccc2-c2ccc(CN3C[C@@H](C)N[C@@H](C)C3)cc2)on1 | 1000 | 40 | > 100 | 2.4 | 2.9 | –
14 | C[C@@H]1CN(Cc2ccc(-c3ccccc3CN(C)C(=O)Cc3cccc(Cl)c3)cc2)C[C@H](C)N1 | 79.4 | 1.4 | 1.5 | 20 | 17 | –
15 | C[C@@H]1CN(Cc2ccc(-n3ccnc3C(=O)N3CCC(Nc4cccc(F)c4)CC3)cc2)C[C@H](C)N1.Cl | – | – | – | – | – | solubility [17]: ≥ 500 µg/mL
16 | COc1cccc(CCN(Cc2ccccc2-c2ccc(CN3C[C@@H](C)N[C@@H](C)C3)cc2)C(=O)NC2CCCCC2)c1 | 50.1 | 0.2 | 0.4 | > 50 | 23 | EC50 (Motilin receptor [18]): 10 nM
17 | CCN(CCc1ccccc1)C(=O)c1ccccc1-c1ccc(CN2C[C@@H](C)N[C@@H](C)C2)cc1 | 7.94 | 0.9 | 1.5 | 40 | 26 | –
18 | C[C@@H]1CN(Cc2ccc(-c3ccccc3C(=O)N3CCC(C(=O)c4ccc(F)cc4)CC3)cc2)C[C@H](C)N1 | 63.1 | 4.8 | 3.6 | – | – | –
19 | C[C@@H]1CN(Cc2ccc(-c3ccccc3C(=O)N3CCC(Nc4ccccc4)CC3)cc2)C[C@H](C)N1 | 5.01 | 12 | 17 | 7 | 20 | –
20 | C[C@@H]1CN(Cc2ccc(-n3ccnc3C(=O)N3CCC(Nc4cccc(F)c4)CC3)cc2)C[C@H](C)N1 | 15.8 | 58 | 46 | 3.4 | 4.1 | IC50 (Cytochrome P450 1A2): 74 µM; IC50 (Cytochrome P450 2C9): > 100 µM; IC50 (Cytochrome P450 2C19): > 100 µM; IC50 (Cytochrome P450 2D6): 29 µM; EC50 [7]: 501 nM; logD [8]: 0.82; clearance [9]: 61 mL/min/kg; bioavailability [10]: 17%; Emax at 3 µM (Stomach [14]): 224%; Emax at 0.3 µM (Stomach [16]): 73%; Emax at 1.5 µM (Stomach [19]): 302%
